Hits are enriched below; roughly 0.51% of the tested compounds scored in any of these assays.
CatS block: human cathepsin S inhibition | recombinant cathepsin S, AMC dipeptide fluorescence, pooled mixtures | 0.06% of 62,000 active | inhibition, %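 (tested at 5 µM per compound within 10-compound mixtures)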 | P25774 | AID 501; in the data active = inhibition above about 32%, passing the limit was not always enough
AP complement: orthogonal test for alternative complement pathway inhibitors | Human serum alternative complement pathway, LPS-coated ELISA, C3 deposition; tested in compound mixtures | inhibition, % at 5 µM | 0.08% of 62,000 active | AID 1235;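 active = inhibition above 30% in each of the two pooled mixtures holding the compound, so the lower value exceeds 30%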
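Test system: human serum alternative complement pathway, C3 deposition on LPS-coated wells; also added: Plate-bound LPS; doses: 5 µM per compound in ten-compound mixtures; schedule: 1 h at 37 °C; detection: Anti-C3 ELISA, OD 450 nm; evaluation: percent inhibition of C3 deposition onto LPS; repeats: two pool placements per compound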
Ec RNAP inh: inhibitors of Escherichia coli RNA polymerase; P0A8V2; E. coli RNA polymerase, fluorescence transcription assay; inhibition, %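 (tested at 10 µM)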; 0.2% of 62,000 active; in the data active = inhibition above about 20%
CatB inh: human cathepsin B inhibition; P07858; inhibition, %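 (tested at 10 µM)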; purified cathepsin B, fluorogenic substrate, fluorescence; 0.1% of 63,000 active; in the data active = inhibition above about 21%
CatB mix inh: human cathepsin B inhibition by mixtures; P07858; Purified cathepsin B, AMC dipeptide fluorescence, compound mixtures; inhibition, %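 (ten-compound pools at 5 µM per compound and 50 µM total)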; 0.06% of 62,000 active; AID 488; in the data active = inhibition above about 22%, passing the limit was not always enough
CatL block: inhibitors of human cathepsin L | P07711 | 0.17% of 58,000 active | inhibition, %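 (tested at 10 µM)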 | purified cathepsin L, fluorogenic substrate, fluorescence | AID 460; in the data active = inhibition above about 45%
Target sequence (P07711 114-288 limits assumed): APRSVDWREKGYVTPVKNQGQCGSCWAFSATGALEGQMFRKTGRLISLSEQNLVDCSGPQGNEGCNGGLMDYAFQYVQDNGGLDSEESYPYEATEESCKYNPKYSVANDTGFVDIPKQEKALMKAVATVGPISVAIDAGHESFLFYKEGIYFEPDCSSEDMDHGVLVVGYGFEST
Target sequence (P07711 292-333 limits assumed): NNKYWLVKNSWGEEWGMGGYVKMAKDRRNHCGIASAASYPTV
Hits are given with their value.

Results for COc1cccc(-n2c(C)nc3ccccc3c2=O)c1 ?
Ec RNAP inh: inactive; CatB inh: inactive; CatL block: inactive

Results for Nc1c(C(=O)NC2CCCC2)c2nc3ccccc3nc2n1CC1CCCO1 (centres undefined) ?
CatS block: inactive; AP complement: inactive; Ec RNAP inh: inactive; CatB inh: inactive; CatB mix inh: inactive; CatL block: inactive

Results for Cc1nonc1-c1nc(-c2nonc2N)n[nH]1 ?
CatS block: inactive; AP complement: inactive; Ec RNAP inh: inactive; CatB inh: inactive; CatB mix inh: 21.9; CatL block: inactive

How did C=CCC1(CN2CCCCCC2=O)C(=O)NC(=O)NC1=O do in these assays?
CatB inh: inactive; CatL block: inactive

Results for Cc1cccc(NC(=O)CSc2nnc([C@@H](N)Cc3c[nH]c4ccccc34)o2)c1C ?
CatS block: inactive; AP complement: inactive; Ec RNAP inh: inactive; CatB inh: inactive; CatB mix inh: inactive; CatL block: 100.6

Results for CCOC(C(=O)OCC(O)CN(CC)CC)(c1ccccc1)c1ccccc1 (centres undefined) ?
CatS block: inactive; AP complement: inactive; Ec RNAP inh: 22.4; CatB inh: inactive; CatB mix inh: inactive; CatL block: inactive

What do the screens show for `CCn1nc(-c2ccccc2)nc2c(=O)n(C)c(=O)nc1-2`?
AP complement: inactive; Ec RNAP inh: inactive; CatB inh: 76.2; CatB mix inh: inactive; CatL block: 85.1

Results for O=c1c2ccccc2[se]n1-c1ccccc1 ?
CatS block: inactive; AP complement: inactive; Ec RNAP inh: 36.7; CatB mix inh: inactive; CatL block: inactive

What do the screens show for `CC(=NCCN1CCCCC1)c1c(O)[nH]c(=O)[nH]c1=O`?
CatS block: inactive; AP complement: inactive; Ec RNAP inh: inactive; CatB inh: inactive; CatB mix inh: inactive; CatL block: inactive

Results for Cc1nn(Cc2ccccc2)c(C)c1C(=O)OCC(=O)Nc1ccccc1SCC#N ?
CatS block: inactive; AP complement: inactive; Ec RNAP inh: inactive; CatB inh: inactive; CatB mix inh: inactive; CatL block: inactive
